Series [1] has as its target T1, ATP-dependent translocase ABCB1 (Homo sapiens, UniProt P08183). Description: Inhibition of human MDR1 expressed in mouse L5178Y cells assessed as […] by measuring fluorescence activity ratio at 10 uM preincubated for 10 mins measured after 40 mins relative to control. It counts as cell-based. The procedure, abridged:
(§1)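 Transfected P-gp L5178Y subline and parental cells, 1 x 10^6/mL in serum-free McCoy's 5A, were preincubated 10 min at rt with inhibitor (DMSO stock 1.0 mg/mL). Rhodamine 123 followed (5 µL of 0.5 mM), 40 min at 37 °C, then two PBS washes. Flow cytometry on 1 x 10^4 cells. FAR = MDR/parental uptake, each normalised to its own untreated control.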

Series [2] addresses T1, ATP-dependent translocase ABCB1. Briefly: Inhibition of human MDR1 expressed in mouse L5178Y cells assessed as […] by measuring fluorescence activity ratio at 1 uM preincubated for 10 mins measured after 40 mins relative to control. It counts as cell-based. The procedure, abridged:
as §1

The nature of series [3]: Cytotoxicity against mouse L5178Y cells assessed as cell viability at 10 uM after 24 hrs by MTT assay. It counts as cell-based. Particulars: read-out: Activity; call rule not given here. The method, boiled down:
(§2)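 Parental L5178Y mouse T-lymphoma cells and the human mdr1-transfected P-gp subline were kept in McCoy's 5A with 10% FCS, 2 mM L-glutamine and gentamicin, 37 °C, 5% CO2; the subline also got colchicine 60 ng/mL. Dihydropyridines were added at 1 to 80 µM final, 24 h at 37 °C. MTT was read at 560 nm after SDS/acetic acid/DMSO lysis. Triplicate runs.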

The nature of series [4]: Cytotoxicity against mouse L5178Y cells expressing p-gp assessed as cell viability at 10 uM after 24 hrs by MTT assay. It is filed as ADME, cell-based. Particulars: read-out: Activity. The procedure, abridged:
as §2

Series [5] is described as follows: Cytotoxicity against mouse L5178Y cells assessed as cell viability at 2.5 uM after 24 hrs by MTT assay. It counts as cell-based. Particulars: read-out: Activity. The method, boiled down: as §2
Series [6] is described as follows: Cytotoxicity against mouse L5178Y cells expressing p-gp assessed as cell viability at 2.5 uM after 24 hrs by MTT assay. It counts as ADME, cell-based. As to conditions: read-out: Activity. The procedure, abridged:
as §2

For series [7], the target named is T1, ATP-dependent translocase ABCB1. Description: Inhibition of human MDR1 expressed mouse L5178Y cells assessed as reduction of liposomal daunorubicin IC50 for cytotoxicity at 2.5 uM after 24 hrs by MTT assay. It is filed as cell-based. The method, boiled down:
(§3)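 Liposomal daunorubicin (DaunoXome) was tested in the P-gp overexpressing L5178Y subline after preincubation with inhibitor at 2.5 µM or higher levels, 24 h at 37 °C, 5% CO2. Readout was MTT, lysis, then A560. IC50 came from mean percent growth inhibition of triplicate runs.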
(Tetrazolium assays rely on reduction of a dye to a coloured formazan, in cell work by metabolically active cells.)

Series [8] shares this target. Description: Inhibition of human MDR1 expressed mouse L5178Y cells assessed as reduction of liposomal daunorubicin IC50 for cytotoxicity at 10 uM after 24 hrs by MTT assay. It is filed as cell-based.
For series [9] the target is unchanged. Briefly: Inhibition of human MDR1 expressed mouse L5178Y cells assessed as reduction of liposomal daunorubicin IC50 for cytotoxicity at 5 to 10 uM after 24 hrs by MTT assay. It counts as cell-based. The method, boiled down: as §3
Series [10] shares this target. Description: Inhibition of human MDR1 expressed mouse L5178Y cells assessed as reduction of liposomal daunorubicin IC50 for cytotoxicity at 1 uM after 24 hrs by MTT assay. It is filed as cell-based. Details: scale not given: the % may be the effect or the level left.
Series [11] has the same target. Briefly: Inhibition of human MDR1 expressed mouse L5178Y cells assessed as reduction of daunorubicin IC50 for cytotoxicity at 5 to 10 uM after 24 hrs by MTT assay. It counts as cell-based. The procedure, abridged: (§4)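 Daunorubicin at 0.01 to 10 µM was combined with inhibitor at 2.5, 5 or 10 µM in the P-gp overexpressing L5178Y subline, 24 h at 37 °C, 5% CO2. Readout was MTT (4 h), SDS/acetic acid/DMSO lysis, A560. IC50 came from mean percent growth inhibition, n = 3.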

Series [12] has the same target. Briefly: Inhibition of human MDR1 expressed mouse L5178Y cells assessed as reduction of daunorubicin IC50 for cytotoxicity at 2.5 uM after 24 hrs by MTT assay. It is filed as cell-based. Details: scale not given: the % may be the effect or the level left. The procedure, abridged:
as §4

Series [13] deals with L5178Y. Briefly: Cytotoxicity against mouse L5178Y cells expressing p-gp after 24 hrs by MTT assay. It counts as functional, cell-based. The procedure, abridged:
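Daunorubicin, 0.01 to 10 µM, was given to the P-gp expressing L5178Y subline (McCoy's 5A, 10% FCS, colchicine 60 ng/mL) in 96-well plates, 24 h at 37 °C, 5% CO2. MTT (5 mg/mL stock) was added for 4 h, cells were lysed 30 min in SDS/acetic acid/DMSO, and A560 was read. IC50 came from mean percent growth inhibition of triplicate runs.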

Series [14] deals with L5178Y. Briefly: Cytotoxicity against mouse L5178Y cells after 24 hrs by MTT assay. It counts as functional, cell-based. The method, boiled down:
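Mouse T-lymphoma L5178Y parental cells and the mdr1-transfected L5178Y mdr subline were grown in McCoy's 5A with 10% FCS (mdr subline kept in colchicine 60 ng/mL). Compounds were tested at 1 to 80 µM final for 24 h at 37 °C in 5% CO2. MTT was added for 4 h, then SDS/acetic acid/DMSO lysis and A560 read-out. Run in triplicate.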

Series [15] concerns L5178Y. Briefly: Ratio of IC50 for mouse L5178Y cells expressing p-gp to IC50 for mouse L5178Y cells. It counts as functional. The procedure, abridged: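 Parental L5178Y and P-gp-expressing L5178Y mdr cells were exposed to daunorubicin at 0.01–10 µM plus P-gp inhibitor for 24 h at 37 °C in 5% CO2. Viability was read by MTT (4 h) with SDS/acetic acid/DMSO lysis and A560. IC50s came from mean percent growth inhibition in triplicate, and the ratio is the mdr-line IC50 over the parental IC50.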

This note sets out measurements from ChEMBL document CHEMBL2321804, “Development of small-molecule P-gp inhibitors of the N-benzyl 1,4-dihydropyridine type: novel aspects in SAR and bioanalytical evaluation of multidrug resistance (MDR) reversal properties” (Bioorg Med Chem, 2013).

T1 sequence (P08183 whole entry): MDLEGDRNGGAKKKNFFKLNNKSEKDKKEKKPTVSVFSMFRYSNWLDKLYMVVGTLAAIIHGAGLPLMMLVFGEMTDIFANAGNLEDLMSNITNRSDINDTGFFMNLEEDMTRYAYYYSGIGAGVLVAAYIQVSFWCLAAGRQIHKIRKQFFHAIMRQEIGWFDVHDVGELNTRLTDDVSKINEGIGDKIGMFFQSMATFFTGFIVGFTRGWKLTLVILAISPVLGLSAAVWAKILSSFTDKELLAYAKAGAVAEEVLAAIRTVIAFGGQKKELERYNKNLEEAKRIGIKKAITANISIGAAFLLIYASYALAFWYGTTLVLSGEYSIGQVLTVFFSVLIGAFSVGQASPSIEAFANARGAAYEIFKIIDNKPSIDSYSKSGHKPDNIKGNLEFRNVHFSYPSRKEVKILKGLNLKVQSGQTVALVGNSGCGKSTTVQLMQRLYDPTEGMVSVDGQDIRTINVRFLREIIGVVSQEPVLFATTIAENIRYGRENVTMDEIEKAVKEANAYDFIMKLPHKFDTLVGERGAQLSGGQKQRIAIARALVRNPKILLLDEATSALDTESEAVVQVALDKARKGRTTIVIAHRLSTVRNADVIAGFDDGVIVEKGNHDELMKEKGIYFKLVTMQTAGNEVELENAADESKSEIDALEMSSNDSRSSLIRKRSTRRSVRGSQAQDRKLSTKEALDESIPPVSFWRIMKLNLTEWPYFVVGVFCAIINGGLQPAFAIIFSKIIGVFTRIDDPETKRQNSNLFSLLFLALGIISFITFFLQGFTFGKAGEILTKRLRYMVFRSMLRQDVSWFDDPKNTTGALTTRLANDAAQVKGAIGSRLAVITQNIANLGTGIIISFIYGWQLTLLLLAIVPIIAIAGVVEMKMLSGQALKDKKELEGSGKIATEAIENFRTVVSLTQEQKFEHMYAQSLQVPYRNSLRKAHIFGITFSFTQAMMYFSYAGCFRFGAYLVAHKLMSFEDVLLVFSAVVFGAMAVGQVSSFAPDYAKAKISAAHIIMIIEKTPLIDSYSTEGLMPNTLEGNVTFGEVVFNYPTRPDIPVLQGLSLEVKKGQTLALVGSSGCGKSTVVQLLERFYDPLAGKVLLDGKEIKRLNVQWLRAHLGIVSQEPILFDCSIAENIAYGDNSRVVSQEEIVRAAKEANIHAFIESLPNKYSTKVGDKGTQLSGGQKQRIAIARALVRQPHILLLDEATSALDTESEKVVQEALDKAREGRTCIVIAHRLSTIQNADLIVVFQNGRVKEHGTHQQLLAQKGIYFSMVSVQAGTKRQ

For `COC(=O)C1=CN(Cc2cccc3ccccc23)C=CC1c1ccccc1` (configuration not stated), the values for the RFU in series [1] and in series [2] were 2.19 and 1.19, respectively.

Regarding `CCOC(=O)C1=CN(Cc2cccc3ccccc23)C=CC1c1ccccc1` (configuration not stated), the RFU in [1] was 2.74; in series [2], 1.28.

As for `COC(=O)C1=CN(Cc2ccccc2)C=CC1c1cccc2ccccc12` (configuration not stated), the RFU in [1] stood at 2.35; in series [2], 1.22.

Regarding `CCOC(=O)C1=CN(Cc2ccccc2)C=CC1c1cccc2ccccc12` (configuration not stated), the RFU in series [1] was 3.45; in [2] it was 1.43.

In the case of `CCOC(=O)C1=CN(Cc2ccccc2)C=CC1c1cccc(C(F)(F)F)c1` (configuration not stated), the results for the RFU in series [1] and in series [2] were 2.33 and 1.17, respectively.

For the compound `COC(=O)C1=CN(Cc2ccccc2)C=CC1c1ccc(C)cc1` (configuration not stated), the RFU in series [1] worked out at 1.88; in series [2], 1.11.

Regarding `COC(=O)C1=CN(Cc2ccccc2)C=CC1c1ccccc1OC` (configuration not stated), the RFU in series [1] was 1.76; in series [2] it was 1.13.

As for `COC(=O)C1=CN(Cc2ccccc2)C=CC1c1ccc(OC)cc1` (configuration not stated), the RFU in series [1] stood at 2.95; in series [2], 0.85.

Turning to `CCOC(=O)C1=CN(Cc2ccccc2)C=CC1c1ccc(C)cc1` (configuration not stated), the RFU worked out at 2.54 in series [1] and 1.34 in series [2].

Regarding `CCOC(=O)C1=CN(Cc2ccccc2)C=CC1c1ccccc1OC` (configuration not stated), the RFU in series [1] is 2.38; in series [2], 1.18.

`CCOC(=O)C1=CN(Cc2ccccc2)C=CC1c1ccc(OC)cc1` (configuration not stated): the RFU in series [1] is 3.13; in [2] it was 1.52.

For `COC(=O)C1=CN(Cc2ccccc2OC)C=CC1c1ccccc1` (configuration not stated), the RFU in series [1] worked out at 3.97; in [2], 1.82.

Turning to `COC(=O)C1=CN(Cc2ccc(OC)cc2)C=CC1c1ccccc1` (configuration not stated), the RFU in series [1] was found to be 4.13; in series [2], 1.5.

For `COC(=O)C1=CN(Cc2ccc(C)cc2)C=CC1c1ccccc1` (configuration not stated), the viability at 24 h, 10 µM in series [3] and in series [4] was 75% throughout. Also, the values for the viability at 24 h, 2.5 µM in series [5] and in series [6] were 95% and 81%, respectively. The result in [7] and in [8] was Active. Moreover, the RFU in [1] was 7.8; in series [2], 1.72.

On to `CCOC(=O)C1=CN(Cc2ccccc2OC)C=CC1c1ccccc1` (configuration not stated), for which the results for the RFU in [1] and in series [2] were 4.64 and 1.72, respectively.

`CCOC(=O)C1=CN(Cc2ccc(OC)cc2)C=CC1c1ccccc1` (configuration not stated): the viability at 24 h, 10 µM turned out to be 100% in series [3] and 85% in series [4]. Further, the viability at 24 h, 2.5 µM in series [5] turned out to be 97%. Moreover, the Activity entry in series [9] was “Active”; in series [10], above 60%; in series [7] it was “Active”; in [8], “Active”. In addition, the RFU is on record as 4.89 in series [1] and 1.32 in series [2].

With `CCOC(=O)C1=CN(Cc2ccc(C)cc2)C=CC1c1ccccc1` (configuration not stated), the Activity entry in series [8] was “Active”; in series [11], “Active”; in series [12], above 50%. The RFU was found to be 7.8 in series [1] and 2.54 in [2].

In the case of `COC(=O)C1=CN(Cc2ccccc2)C=CC1c1cccc(Cl)c1` (configuration not stated), the RFU in series [1] amounted to 1.39; in series [2] it was 1.12.

`COC(=O)C1=CN(Cc2ccccc2)C=CC1c1cccc(Br)c1` (configuration not stated): the RFU is recorded as 1.22 in series [1] and 1.05 in [2].

With `COC(=O)C1=CN(Cc2ccccc2)C=CC1c1cccc(C(F)(F)F)c1` (configuration not stated), the RFU in [1] is listed as 1.53; in series [2], 1.05.

For the compound `CCOC(=O)C1=CN(Cc2ccccc2)C=CC1c1cccc(Cl)c1` (configuration not stated), the RFU stood at 2.67 in series [1] and 1.25 in series [2].

`CCOC(=O)C1=CN(Cc2ccccc2)C=CC1c1cccc(Br)c1` (configuration not stated): the RFU is listed as 2.76 in [1] and 1.27 in series [2].

Take `COc1cccc2c1C(=O)c1c(O)c3c(c(O)c1C2=O)C[C@@](O)(C(C)=O)C[C@@H]3O[C@H]1C[C@H](N)[C@H](O)[C@H](C)O1` (stereo in doubt; form 1) [DAUNORUBICIN]: the IC50 with L5178Y [13] was found to be 2.32 µM; in the series with L5178Y [14], 0.3 µM.

In the case of `COc1cccc2c1C(=O)c1c(O)c3c(c(O)c1C2=O)C[C@@](O)(C(C)=O)C[C@@H]3O[C@H]1C[C@H](N)[C@H](O)[C@H](C)O1` (stereo in doubt; form 2) [DAUNORUBICIN], in the series on L5178Y [15], the “Ratio IC50” value is above 10. Also, the IC50 came to 7.73 µM with L5178Y [13] and 0.73 µM in the series with L5178Y [14].

In the case of `COc1ccc(CCN(C)CCCC(C#N)(c2ccc(OC)c(OC)c2)C(C)C)cc1OC` (configuration not stated) [VERAPAMIL], the values for the RFU in [1] and in [2] were 2.94 and 0.89, respectively.

A word on the IC50: it is the midpoint of a concentration-inhibition curve.
